{
  "source": "ChEMBL document CHEMBL3351861",
  "about": "“New synthetic sulfone derivatives inhibit growth, adhesion and the leucine arylamidase APE2 gene expression of Candida albicans in vitro” (2015)",
  "key": {"Candida albicans [1]": {"system": "Candida albicans", "assay": "Reduction in APE2 gene expression in compound pre-treated Candida albicans CAI4 expressing delta-cph1 (CPH1) gene grown on human Caco2 cells monolayer at 16 ug/ml pre-treated for 2 hrs measured after 6 hrs by RT-PCR method", "format": "functional, Caco-2", "method_in_brief": "(§1)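 Blastoconidia are pre-incubated 2 h with 16 µg/ml sulfone in RPMI. They are then washed, resuspended in RPMI and placed on Caco-2 monolayers at 37°C, with RNA taken at 6 or 18 h. Real-time RT-PCR uses SYBR Green with 250 nM primers and 60 ng cDNA: 95°C 15 min, then 45 cycles of 94°C 15 s and 60°C 1 min, plus a melt curve. APE2 is normalized to ACT1 by 2^-ΔΔCt with 90028 as calibrator; three experiments.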"}, "Candida albicans [2]": {"system": "Candida albicans", "assay": "Reduction in APE2 gene expression in compound pre-treated Candida albicans SC5314 grown on human Caco2 cells monolayer at 16 ug/ml pre-treated for 2 hrs measured after 18 hrs by RT-PCR method", "format": "functional, Caco-2", "method_in_brief": "(§2)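 Caco-2 was seeded at 1.2×10^5 cells/ml in EMEM (10% FCS, 1 mM pyruvate, no antibiotics) for 18 h at 37°C, 5% CO2. Yeast (10^4 cfu/ml) was pre-incubated 2 h in RPMI with 16 µg/ml sulfone, washed, resuspended in RPMI and inoculated onto the monolayer at 37°C. APE2 mRNA was measured by SYBR qPCR against ACT1 (2^-ΔΔCt, 90028 calibrator), in triplicate.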"}, "Candida albicans [3]": {"system": "Candida albicans", "assay": "Reduction in APE2 gene expression in compound pre-treated Candida albicans CAI4 expressing delta-efg1 (EFG1) gene grown under YEPD medium at 16 ug/ml pre-treated for 2 hrs measured after 18 hrs by RT-PCR method", "format": "functional", "method_in_brief": "(§3)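 YEPD-grown yeast (18 h, 30°C) washed and held at 10^4 cfu/ml in YEPD with 16 µg/ml sulfone for 2 h. Cells were then washed and regrown 18 h at 30°C in YEPD. Total RNA was reverse-transcribed and SYBR Green qPCR run (250 nM primers, 60 ng cDNA, 45 cycles). APE2 was normalized to ACT1 by 2^-ΔΔCt with strain 90028 as calibrator. Done in triplicate on three occasions.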"}, "Candida albicans [4]": {"system": "Candida albicans", "assay": "Reduction in APE2 gene expression in compound pre-treated Candida albicans CAI4 expressing delta-cph1 gene grown under YEPD medium at 16 ug/ml pre-treated for 2 hrs measured after 18 hrs by RT-PCR method", "format": "functional", "method_in_brief": "(§4)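 Blastoconidia from YEPD (10^4 cfu/ml) are washed and exposed 2 h to 16 µg/ml sulfone in YEPD. They are then washed and regrown 18 h at 30°C in YEPD before RNA extraction. Real-time RT-PCR uses SYBR Green with 250 nM primers and 60 ng cDNA: 95°C 15 min, then 45 cycles of 94°C 15 s and 60°C 1 min, plus a dissociation curve. APE2 is normalized to ACT1 by 2^-ΔΔCt with strain 90028 as calibrator; three experiments.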"}, "Candida albicans [5]": {"system": "Candida albicans", "assay": "Inhibition of hyphae formation in Candida albicans 90028 assessed as appearance of spherical blastoconidia with polarly located budding without filament formation at 16 ug/ml incubated for 18 hrs by phase contrast microscopy"}, "Candida albicans [6]": {"system": "Candida albicans", "assay": "Reduction in APE2 gene expression in compound pre-treated Candida albicans 90028 grown under YEPD medium at 16 ug/ml pre-treated for 2 hrs measured after 18 hrs by RT-PCR method", "format": "functional", "method_in_brief": "as §4"}, "Candida albicans [7]": {"system": "Candida albicans", "assay": "Reduction in APE2 gene expression in compound pre-treated Candida albicans CAI4 expressing delta-cph1 (CPH1) gene grown on human Caco2 cells monolayer at 16 ug/ml pre-treated for 2 hrs measured after 18 hrs by RT-PCR method", "format": "functional, Caco-2", "method_in_brief": "as §1"}, "Candida albicans [8]": {"system": "Candida albicans", "assay": "Inhibition of cell adhesion of compound pre-treated Candida albicans CAI4 expressing delta-efg1 (EFG1) gene to human Caco2 cells assessed as cell adhesion level at 4 ug/ml pre-incubated for 18 hrs by colony counting method (reference value: 2.6 +/- 2.33%)", "format": "functional, Caco-2", "set-up": "scale not given: the % may be the effect or the level left"}, "Candida albicans [9]": {"system": "Candida albicans", "assay": "Reduction in APE2 gene expression in compound pre-treated Candida albicans SC5314 grown on human Caco2 cells monolayer at 16 ug/ml pre-treated for 2 hrs measured after 6 hrs by RT-PCR method", "format": "functional, Caco-2", "method_in_brief": "as §2"}, "Candida albicans [10]": {"system": "Candida albicans", "assay": "Reduction in APE2 gene expression in compound pre-treated Candida albicans 90028 grown on human Caco2 cells monolayer at 16 ug/ml pre-treated for 2 hrs measured after 6 hrs by RT-PCR method", "format": "functional, Caco-2", "method_in_brief": "as §1"}, "Candida albicans [11]": {"system": "Candida albicans", "assay": "Inhibition of cell adhesion of compound pre-treated Candida albicans CAI4 expressing delta-efg1 (EFG1) gene to human Caco2 cells assessed as cell adhesion level at 2 ug/ml pre-incubated for 18 hrs by colony counting method (reference value: 2.6 +/- 2.33%)", "format": "functional, Caco-2", "set-up": "scale not given: the % may be the effect or the level left"}, "Candida albicans [12]": {"system": "Candida albicans", "assay": "Reduction in APE2 gene expression in compound pre-treated Candida albicans CAI4 expressing delta-efg1 gene grown under YEPD medium at 16 ug/ml pre-treated for 2 hrs measured after 18 hrs by RT-PCR method", "format": "functional", "method_in_brief": "as §3"}, "Candida albicans [13]": {"system": "Candida albicans", "assay": "Increase in APE2 gene expression in compound pre-treated Candida albicans CAI4 expressing delta-cph1/delta-efg1 gene grown on human Caco2 cells monolayer at 16 ug/ml pre-treated for 2 hrs measured after 18 hrs by RT-PCR method", "format": "functional, Caco-2", "method_in_brief": "as §1"}, "Candida albicans [14]": {"system": "Candida albicans", "assay": "Reduction in APE2 gene expression in compound pre-treated Candida albicans CAI4 expressing delta-efg1 (EFG1) gene grown on human Caco2 cells monolayer at 16 ug/ml pre-treated for 2 hrs measured after 6 hrs by RT-PCR method", "format": "functional, Caco-2", "method_in_brief": "as §2"}, "Candida albicans [15]": {"system": "Candida albicans", "assay": "Reduction in APE2 gene expression in compound pre-treated Candida albicans CAI4 expressing delta-efg1 gene grown on human Caco2 cells monolayer at 16 ug/ml pre-treated for 2 hrs measured after 18 hrs by RT-PCR method", "format": "functional, Caco-2", "method_in_brief": "as §2"}, "Candida albicans [16]": {"system": "Candida albicans", "assay": "Reduction in APE2 gene expression in compound pre-treated Candida albicans SC5314 grown under YEPD medium at 16 ug/ml pre-treated for 2 hrs measured after 18 hrs by RT-PCR method", "format": "functional", "method_in_brief": "as §3"}, "Candida albicans [17]": {"system": "Candida albicans", "assay": "Reduction in APE2 gene expression in compound pre-treated Candida albicans CAI4 expressing delta-cph1 (CPH1) gene grown under YEPD medium at 16 ug/ml pre-treated for 2 hrs measured after 18 hrs by RT-PCR method", "format": "functional", "method_in_brief": "as §4"}, "Candida albicans [18]": {"system": "Candida albicans", "assay": "Reduction in APE2 gene expression in compound pre-treated Candida albicans CAI4 expressing delta-cph1/delta-efg1 gene grown under YEPD medium at 16 ug/ml pre-treated for 2 hrs measured after 18 hrs by RT-PCR method", "format": "functional", "method_in_brief": "as §4"}, "Candida albicans [19]": {"system": "Candida albicans", "assay": "Reduction in APE2 gene expression in compound pre-treated Candida albicans CAI4 expressing delta-cph1/delta-efg1 (EFG1) gene grown on human Caco2 cells monolayer at 16 ug/ml pre-treated for 2 hrs measured after 6 hrs by RT-PCR method", "format": "functional, Caco-2", "method_in_brief": "as §1"}, "Candida albicans [20]": {"system": "Candida albicans", "assay": "Reduction in APE2 gene expression in compound pre-treated Candida albicans CAI4 expressing delta-cph1/delta-efg1 (EFG1) gene grown on human Caco2 cells monolayer at 16 ug/ml pre-treated for 2 hrs measured after 18 hrs by RT-PCR method", "format": "functional, Caco-2", "method_in_brief": "as §1"}, "Candida albicans [21]": {"system": "Candida albicans", "assay": "Reduction in APE2 gene expression in compound pre-treated Candida albicans CAI4 expressing delta-cph1/delta-efg1 gene grown on human Caco2 cells monolayer at 16 ug/ml pre-treated for 2 hrs measured after 6 hrs by RT-PCR method", "format": "functional, Caco-2", "method_in_brief": "as §1"}},
  "note": "Activity calls are given as the source filed them. The calls are words filed in the database; no cut-off is given here.",
  "data": [
    {"smiles": "NNc1ccc(S(=O)(=O)C(Cl)(Br)Br)cc1[N+](=O)[O-]", "values": [
      {"measurement": "fold change (FC)", "setting": "Candida albicans [1]", "result": 10.25},
      {"measurement": "ΔCt", "setting": "Candida albicans [2]", "result": 3.83},
      {"measurement": "ΔCt", "setting": "Candida albicans [3]", "result": 3.44},
      {"measurement": "ΔCt", "setting": "Candida albicans [4]", "result": 0.11},
      {"measurement": "Activity", "setting": "Candida albicans [5]", "result": "Active"},
      {"measurement": "ΔCt", "setting": "Candida albicans [6]", "result": 2.82},
      {"measurement": "fold change (FC)", "setting": "Candida albicans [7]", "result": 9.29},
      {"measurement": "Activity", "setting": "Candida albicans [8]", "result": 0.91, "unit": "%"},
      {"measurement": "ΔCt", "setting": "Candida albicans [9]", "result": 6.39},
      {"measurement": "ΔCt", "setting": "Candida albicans [10]", "result": 7.44},
      {"measurement": "Activity", "setting": "Candida albicans [11]", "result": 0.51, "unit": "%"},
      {"measurement": "ΔCt", "setting": "Candida albicans [12]", "result": 3.69},
      {"measurement": "fold change (FC)", "setting": "Candida albicans [13]", "result": 1.38},
      {"measurement": "fold change (FC)", "setting": "Candida albicans [14]", "result": 10.7},
      {"measurement": "fold change (FC)", "setting": "Candida albicans [15]", "result": 9.07},
      {"measurement": "ΔCt", "setting": "Candida albicans [16]", "result": 2.84},
      {"measurement": "ΔCt", "setting": "Candida albicans [17]", "result": 4.71},
      {"measurement": "ΔCt", "setting": "Candida albicans [18]", "result": 4.05},
      {"measurement": "fold change (FC)", "setting": "Candida albicans [19]", "result": 9.42},
      {"measurement": "fold change (FC)", "setting": "Candida albicans [20]", "result": 3.55},
      {"measurement": "fold change (FC)", "setting": "Candida albicans [21]", "result": 10.26}
    ]}
  ]
}
